Screening results as filed in PubChem BioAssay.
The list is not random: actives were taken first. Their share in the collection is about 4.2%.
CHO parental Ca = counter-screen for OX1R antagonists: effect in parental CHO cells | 330,000 compounds, 0.63% hits | AID 463079 | inhibition, % at 5.6 µM | parental CHO-K1, ATP-induced calcium, Fluo-8 fluorescence;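 active = inhibition above that plate's mean sample inhibition plus 3 SD, cut at about 26% in these data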;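 also: 0% = ATP-challenged DMSO wells and 100% = DMSO wells without ATP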
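Test system: parental CHO cells; detection: calcium-sensitive Fluo-8 fluorescence; evaluation: percent inhibition of calcium signal; also added: ATP as calcium-mobilizing challenge; repeats: one well per compound; control set: ATP-challenged DMSO wells low, unchallenged DMSO wells high; compound: single nominal dose of 5.6 µM per compound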
OX1R antag-1 = antagonists of human orexin 1 receptor | O43613 | CHO/OX1R cells, Fluo-8 calcium fluorescence, orexin A | inhibition, % at 5 µM | 330,000 compounds, 0.43% hits;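 active = inhibition above its plate's threshold, mean inhibition of all tested compounds on the plate plus 3 SD, cut at about 37% in these data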;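 also: 0% = orexin A challenge wells and 100% = SB-334867-A antagonist wells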
Target sequence (O43613 whole entry, looked up): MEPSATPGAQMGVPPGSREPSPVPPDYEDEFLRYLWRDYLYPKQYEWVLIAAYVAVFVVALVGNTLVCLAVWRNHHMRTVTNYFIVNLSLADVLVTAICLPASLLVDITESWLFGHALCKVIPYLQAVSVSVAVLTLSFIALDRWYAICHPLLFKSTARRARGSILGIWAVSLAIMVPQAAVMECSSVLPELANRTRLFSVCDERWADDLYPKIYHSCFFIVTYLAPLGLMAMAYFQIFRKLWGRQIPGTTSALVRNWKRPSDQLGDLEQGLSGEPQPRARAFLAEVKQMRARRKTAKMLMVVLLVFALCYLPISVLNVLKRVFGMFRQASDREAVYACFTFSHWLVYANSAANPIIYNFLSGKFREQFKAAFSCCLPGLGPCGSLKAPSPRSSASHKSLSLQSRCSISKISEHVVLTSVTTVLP
OX1R antag-2 = blocks the human orexin 1 receptor. inhibition, % at 6.6 µM. 330,000 compounds, 1.8% hits. AID 485270. OX1R-expressing cells, FRET antagonist read-out; in the data active = inhibition mostly above about 38%, no sharp cut-off; inactive = mostly below about 40%;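 also: 0% = agonist challenge alone and 100% = reference antagonist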
TAAR1 antagonist = human TAAR1 antagonism | CHO RD-HGA16 TAAR1, Fluo-8 calcium fluorescence, antagonist | inhibition, % at 3 µM | 360,000 compounds, 1.5% hits | AID 624466;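 active = inhibition above a per-plate cutoff, the mean inhibition of test compounds on that plate plus 3 SD, cut at about 49% in these data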;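 also: 0% = DMSO plus EC80 beta-PEA response and 100% = DMSO alone without agonist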
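Assay system: CHO-derived RD-HGA16 cells stably expressing human TAAR1 plus Gα16. Timing: 140 s kinetic read after compound, 140 s after agonist. Technique: kinetic Fluo-8 calcium fluorescence measurement. Measure: % inhibition of agonist calcium response.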
GalR3 antag = human GalR3 antagonism. O60755. HEK293 GalR3-CNG cAMP membrane potential fluorescence; galR3 body fused to GalR1 C-terminus. inhibition, % at 3 µM. 360,000 compounds, 0.44% hits;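 active = inhibition above the screen-wide average plus 3 SD, cut at about 13% in these data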;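 also: forskolin and galanin both at EC90 stimulate the cells; cAMP rise reported by CNG channel membrane potential dye signal; 0% = forskolin plus galanin with DMSO and 100% = forskolin alone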
Target sequence (O60755 1-299 limits assumed): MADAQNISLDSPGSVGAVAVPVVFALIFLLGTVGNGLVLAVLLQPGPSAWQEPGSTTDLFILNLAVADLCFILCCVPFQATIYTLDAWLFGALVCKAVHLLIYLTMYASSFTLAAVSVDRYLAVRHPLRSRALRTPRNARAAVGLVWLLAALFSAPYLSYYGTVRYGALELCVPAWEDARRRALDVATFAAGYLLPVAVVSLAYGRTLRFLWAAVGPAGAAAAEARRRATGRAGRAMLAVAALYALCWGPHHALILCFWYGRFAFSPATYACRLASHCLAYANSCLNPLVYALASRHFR
TAAR1 agonist = human TAAR1 agonism; Q96RJ0; CHO RD-HGA16 TAAR1, Fluo-8 calcium fluorescence; vehicle wells 0%, saturating PEA agonist 100%; activation, % at 3 µM; 360,000 compounds, 0.99% hits;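 active = activation above the mean activation of all test compounds in the run plus 3 SD, cut at about 38% in these data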
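test system = CHO RD-HGA16 cells carrying human TAAR1 plus Gα16 | schedule = 17-24 h seeding, 75 min 37 °C dye, 30 min RT | compound dosing = 3 µM single concentration | control set = DMSO and PEA EC100 | replicates = n 1 | signal = Fluo-8 fluorescence, 5 s baseline then 140 s kinetic read | measure = percent activation vs PEA EC100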
Numbers without * were called inactive; nt = no result shown.

SMILES	CHO parental Ca	OX1R antag-1	OX1R antag-2	TAAR1 antagonist	GalR3 antag	TAAR1 agonist
C=CCC(NCc1ccco1)c1ccc(OC)c(OC)c1 (stereo unspecified)	-11.6	-21.9	7.1	-4.5	-4.1	6.1
CCN=C1NN=C(c2c[nH]c3ccccc23)CS1	-10.3	-8.4	16.7	16.0	-2.7	8.0
COc1ccc(CNCc2cc3c(cc2[N+](=O)[O-])OCO3)cc1	-17.6	-14.2	43.8*	-11.4	-9.7	0.0
COCCn1c(SCC(=O)Nc2ccccc2)nnc1-c1ccoc1C	-11.9	-19.0	12.8	-6.5	2.5	4.0
O=C(CCc1nnc(C2CCCCC2)o1)N1CCN(c2ccccc2F)CC1	45.9*	-23.7	21.9	-22.6	4.1	0.7
CC(C)(C)[C@H]1COC(=O)[C@@H](Cc2ccc(F)cc2)CC/C=C/C[C@@H](CC(=O)N[C@@H](CO)Cc2ccccc2)C(=O)N1	-27.1	13.3	19.8	52.0*	-6.9	18.8
C(=N\Nc1nc2ccccc2s1)/c1ccc2c(c1)OCO2	-6.4	4.8	75.0*	1.4	0.5	4.9
Cc1cc(=O)c2ccccc2[nH]1	-6.8	-0.3	5.3	11.0	-5.2	0.8
COc1ccc(CN(C(=O)c2cc3ccccc3oc2=O)C2CCCCC2)cc1OC	-19.8	-36.4	21.9	41.1	-5.2	10.7
Cc1cc(C)nc(Nc2ccc(O)cc2)n1	2.0	18.3	-5.8	-6.5	-9.1	5.9
C=CCSc1nc(N)c2c(C)c(C)sc2n1	-12.6	-12.8	46.1*	8.8	-7.4	2.6
O=C(CSc1cccc[n+]1[O-])Nc1ccc([N+](=O)[O-])cc1Cl	-5.8	-13.8	65.3*	11.9	-0.9	-0.8
CN(C)CCNC(=O)Cn1c(=O)c2cccn2c2ccc(F)cc21	nt	nt	nt	-1.6	-1.6	0.1
CCCOC(=O)c1ccc(NC(=O)c2ccccc2OC)cc1	-10.8	10.9	76.4*	0.0	-7.9	-0.3
COc1ccc2no[n+]([O-])c2c1	2.9	6.2	21.5	nt	nt	nt
CC(C)n1ncc2c(C(=O)NCCOc3ccccc3F)cc(C3CC3)nc21	-28.3	-24.4	11.3	49.9*	-5.3	1.6
COC(=O)c1ccc(SCC(=O)N2CCC(C)CC2)c([N+](=O)[O-])c1	-12.9	-11.7	24.6	-0.6	-4.0	4.1
O=[N+]([O-])c1cnc(Sc2ccncn2)c([N+](=O)[O-])c1	nt	nt	nt	4.9	-7.2	9.8
Cc1nc2ccc(NS(=O)(=O)c3ccc4c(c3)OCCO4)cc2s1	31.2	44.9*	26.9	5.2	102.5*	17.8
Cc1cccc(C(=O)Nc2oc(-c3ccccc3)cc2C#N)c1	-8.2	-6.9	44.8	48.9*	2.4	5.0
Cc1cc2ccc(C)c(C)c2nc1SCC(=O)c1cccs1	-13.6	-22.3	12.2	-0.6	-4.4	7.8
O=C(N/C(=C\c1ccc([N+](=O)[O-])cc1)C(=O)N1CCCCC1)c1ccc(Br)o1	8.6	-25.5	23.9	-4.4	5.2	0.1
O=C1CCCCCN1CP(=O)(O)CN1CCOCC1	nt	nt	nt	-2.4	-6.3	14.6
O=c1c2ccccc2nc(/C=C/c2ccccc2)n1CCCO	-19.1	-24.0	14.9	9.4	-6.9	7.0
O=S(=O)(c1ccc(Cl)cc1)N1CCN(c2ncnc3sccc23)CC1	46.3*	35.5	19.3	24.7	-10.5	8.5
SMILES	CHO parental Ca	OX1R antag-1	OX1R antag-2	TAAR1 antagonist	GalR3 antag	TAAR1 agonist
O=C(NC1CCCCC1)c1ccc(S(=O)(=O)N2CCCCC2)cc1	-18.1	-13.7	1.8	-23.0	-2.5	3.4
Cc1ccc(NC2=C/C(=N/S(=O)(=O)c3cccs3)c3ccccc3C2=O)cc1C	-10.6	-3.7	9.4	-6.8	-3.6	0.9
COc1cccc(COC(=O)C2CCN(C(=O)c3ccccc3C)CC2)c1OC	-5.6	-13.9	26.2	-23.6	-1.9	2.0
CCn1c(SCC(=O)N(C)CC(=O)Nc2cccc(OC)c2)nnc1-c1ccco1	-8.9	-10.8	40.3*	-6.3	-3.7	1.0
COc1cccc(NC(=O)c2cc(-c3ccc(OC)cc3OC)nc3ccccc23)c1	-5.7	-18.8	6.8	53.3*	-3.3	10.4
CSCCC(NC(=O)c1ccc([N+](=O)[O-])cc1Cl)C(=O)OCC(=O)N1CCN(C(C)=O)CC1 (stereo unspecified)	0.5	-2.5	54.9*	-19.6	4.2	0.8
CN1/C(=C\C(=O)c2cncc(Br)c2)C(C)(C)c2ccccc21	38.6*	37.2	19.0	0.2	-4.9	-0.2
Cc1cc(C)cc(N(C(=O)Cc2cccs2)C(C(=O)NC2CCCC2)c2ccc(C)o2)c1 (stereo unspecified)	-16.1	-11.9	1.8	-10.0	-6.5	2.4
O=C(COC(=O)c1c(F)cccc1F)Nc1cccc(S(=O)(=O)N2CCCCC2)c1	nt	nt	nt	49.8*	-7.7	14.3
CCC(=O)OC1(C)C(=O)C=C2C=C(c3ccsc3)OC=C2C1=O (stereo unspecified)	-11.6	-13.8	17.5	nt	nt	nt
Cc1ccccc1CN(c1ccc(C(=O)N2CCc3ccccc3C2)cc1)S(C)(=O)=O	-9.2	-20.9	20.1	51.2*	1.2	23.4
Cc1ccn2c(CNCCn3cccn3)c(C(=O)N3CCCCCC3)nc2c1	-19.6	-3.7	5.1	2.2	-4.3	28.2
COc1ccc(C)cc1NC(=O)CSc1nc2scc(C)c2c(=O)[nH]1	1.9	-6.5	71.1*	-45.6	-3.0	1.2
CCOC(=O)[C@]12CCCC=C1N(Cc1ccco1)C(=O)[C@H](CC(=O)NCc1cccc3ccccc13)C2	nt	nt	nt	49.6*	-7.0	2.6
CCC(C)NC(=O)Cn1cnc([N+](=O)[O-])c1 (stereo unspecified)	-8.5	-9.9	11.7	15.2	1.9	1.8
CC(C)N1CCC(N2CCN(C3CCCCC3)CC2CCO)CC1 (stereo unspecified)	-3.2	-3.1	0.6	21.0	-5.0	2.6
O=C(Nc1nc2c(s1)COc1ccccc1-2)c1cccs1	-15.1	-23.2	56.0*	26.5	nt	10.4
CC(C)c1ccc(NC(=O)Nc2nc(C(N)CCc3ccccc3)cs2)cc1 (stereo unspecified)	nt	nt	nt	32.5	-7.4	42.4*
O=S(=O)(c1c(F)cccc1F)N1CCN(C(=S)NCc2ccc3c(c2)OCO3)CC1	0.5	10.5	4.4	-3.8	-1.0	2.3
CCc1nc2ccc(C(=O)N(C)C(C)C)cn2c1N(CCC(C)C)CCN(C)C	nt	nt	nt	-10.0	-7.1	3.7
CCOC(=O)C1CCCN(CC(O)COc2ccc(OC)cc2C(C)(C)C)C1 (stereo unspecified)	-16.1	-42.9	6.2	48.3	-7.2	39.3*
